In ChEMBL document CHEMBL1149632, “New cytotoxic diterpenylnaphthohydroquinone derivatives obtained from a natural diterpenoid” (2007):

What was measured:
Format in all cases: functional
[1] = test system: A549; assay: Antineoplastic cytotoxicity against human A549 cells after 72 hrs by SRB method; conditions: A549, 72 h
Summary of the method: (§1)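 Cells seeded at 5 × 10^3 per well in RPMI and left to attach for 18 h in drug-free medium. Compounds were then added in DMSO/H2O (3:7) and exposed for 72 h. Cells were fixed with cold 50% TCA for 60 min at 4 °C and stained with 0.4% SRB in 1% acetic acid for 10 min at rt. Bound dye was solubilised in Tris and read at 490 nm. GI50 from 100×[(T−T0)/(C−T0)]=50.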

[2] = test system: HT-29; assay: Antineoplastic cytotoxicity against human HT29 cells after 72 hrs by SRB method; conditions: HT-29, 72 h; summary of the method: as §1
[3] = Antineoplastic cytotoxicity against human MEL28 cells after 72 hrs by SRB method; conditions: SK-MEL-28, 72 h; summary of the method: as §1

Compound	GI50 [1]	GI50 [2]	GI50 [3]
C=C1CC[C@@H]2[C@](C)(CCC[C@]2(C)C(=O)OC)[C@H]1/C=C/c1ccc2c(OC)ccc(OC)c2c1	> 22.3 µM	> 22.3 µM	–
C=C1CC[C@@H]2[C@](C)(CCC[C@]2(C)C(=O)OC)[C@]1(O)CCc1ccc2c(OC)ccc(OC)c2c1	> 21.5 µM	> 21.5 µM	–
C=C1[C@H](O)C[C@@H]2[C@](C)(CCC[C@]2(C)C(=O)OC)[C@H]1CCc1ccc2c(OC(C)=O)ccc(OC(C)=O)c2c1	1.6 µM	1 µM	–
C=C1CC[C@@H]2[C@](C)(CCC[C@]2(C)C(=O)OC)[C@H]1CCc1ccc2c(OC(C)=O)ccc(OC(C)=O)c2c1	0.12 µM	0.5 µM	0.12 µM
C=C1[C@H](O)C[C@@H]2[C@](C)(CCC[C@]2(C)C(=O)OC)[C@H]1CCc1ccc2c(OCc3ccccc3)ccc(OCc3ccccc3)c2c1	> 4.9 µM	> 4.9 µM	> 4.9 µM
COC(=O)[C@@]1(C)CCC[C@]2(C)C(CCc3ccc4c(OC(C)=O)ccc(OC(C)=O)c4c3)=C(C)C(=O)C[C@@H]12	0.19 µM	0.19 µM	–
C=C1CC[C@@H]2[C@](C)(CCC[C@]2(C)C(=O)O)[C@H]1CCc1ccc2c(OC(C)=O)ccc(OC(C)=O)c2c1	0.24 µM	0.24 µM	0.24 µM
COC(=O)[C@@]1(C)CCC[C@]2(C)C(CCc3ccc4c(OC)ccc(OC)c4c3)=C(OOC(C)(C)C)CC[C@@H]12	> 18.6 µM	> 18.6 µM	> 18.6 µM
C=C1CC[C@@H]2[C@](C)(CCC[C@]2(C)C(=O)OC)[C@H]1CCc1ccc2c(c1)C(=O)C=CC2=O	0.2 µM	0.2 µM	0.2 µM
C=C1CC[C@H]2[C@@](C)(CCC[C@@]2(C)C(=O)OC)[C@@H]1CCc1ccc2c(c1)C(=O)c1cc(CC[C@H]3C(=C)CC[C@@H]4[C@]3(C)CCC[C@]4(C)C(=O)OC)ccc1C2=O	> 4.1 µM	> 4.1 µM	> 4.1 µM
C=C1C(=O)C[C@@H]2[C@](C)(CCC[C@]2(C)C(=O)OC)[C@H]1CCc1ccc2c(OCc3ccccc3)ccc(OCc3ccccc3)c2c1	14.8 µM	8.1 µM	–
C=C1CC[C@@H]2[C@](C)(CCC[C@]2(C)C(=O)OCc2ccccc2)[C@H]1CCc1ccc2c(OCc3ccccc3)ccc(OCc3ccccc3)c2c1	6.5 µM	4.4 µM	–
C=C1C(=O)C[C@@H]2[C@](C)(CCC[C@]2(C)C(=O)OC)[C@H]1CCc1ccc2c(OC)ccc(OC)c2c1	3.7 µM	3.2 µM	–
C=C1CC[C@@H]2[C@](C)(CCC[C@]2(C)C(=O)OC)[C@H]1CCc1ccc2c(OCc3ccccc3)ccc(OCc3ccccc3)c2c1	> 5 µM	> 5 µM	> 5 µM
C=C1CC[C@@H]2[C@](C)(CCC[C@]2(C)C(=O)OC)[C@]1(O)CCc1ccc2c(OCc3ccccc3)ccc(OCc3ccccc3)c2c1	12.4 µM	12.4 µM	9 µM
COC(=O)[C@@]1(C)CCC[C@]2(C)C(CCc3ccc4c(OC)ccc(OC)c4c3)=C(C)CC[C@@H]12	> 6.7 µM	> 6.7 µM	> 6.7 µM
COC(=O)[C@@]1(C)CCC[C@]2(C)C(CCc3ccc4c(OC(C)=O)ccc(OC(C)=O)c4c3)=C(C)CC[C@@H]12	0.24 µM	0.24 µM	–
C=C1CC[C@@H]2[C@](C)(CCC[C@]2(C)C(=O)O)[C@H]1CCc1ccc2c(c1)C(=O)C=CC2=O	> 7.4 µM	5.7 µM	5.7 µM
C=C1CC[C@@H]2[C@](C)(CCC[C@]2(C)C(=O)O)[C@H]1CCC1=CCc2c(OC(C)=O)ccc(OC(C)=O)c2C1	2.5 µM	10.1 µM	5 µM
COC(=O)[C@@]1(C)CCC[C@]2(C)C(CCc3ccc4c(OC(C)=O)ccc(OC(C)=O)c4c3)=C(C)[C@@H](O)C[C@@H]12	4.8 µM	4.8 µM	–
C=C1C(=O)C[C@@H]2[C@](C)(CCC[C@]2(C)C(=O)OC)[C@H]1CCc1ccc2c(OC(C)=O)ccc(OC(C)=O)c2c1	2.3 µM	4.4 µM	–
COC(=O)[C@@]1(C)CCC[C@]2(C)C(CCc3ccc4c(OCc5ccccc5)ccc(OCc5ccccc5)c4c3)=C(C)CC[C@@H]12	15.2 µM	> 16.6 µM	–
C=C1CC[C@@H]2[C@](C)(CCC[C@]2(C)C(=O)OC)[C@H]1CCc1ccc2c(OC)ccc(OC)c2c1	> 6.7 µM	> 6.7 µM	> 6.7 µM
C=C1CC[C@@H]2[C@](C)(CCC[C@]2(C)C(=O)OC)[C@H]1CCC1=CCc2c(OC(C)=O)ccc(OC(C)=O)c2C1	0.51 µM	1.38 µM	0.68 µM
C=C1[C@H](O)C[C@@H]2[C@](C)(CCC[C@]2(C)C(=O)OC)[C@H]1CCc1ccc2c(OC)ccc(OC)c2c1	> 6.4 µM	> 6.4 µM	> 6.4 µM
